Source: PubChem
Only a selection was taken, and hits are over-represented in it overall.
TbMetRS inhib = blocks T. brucei methionyl-tRNA synthetase activity. inhibition, % at 11.9 µM. purified T. brucei MetRS, ATP depletion, Kinase-Glo luminescence. 0.4% of 360,000 active. AID 624268;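 active means inhibition above a per-plate cutoff of the control wells' mean inhibition plus 3 SD, cut at about 5.5% in these data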;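 further: 0% = DMSO wells median and 100% = median of wells with control inhibitor compound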
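Material: parasite MetRS enzyme / Replication: singlicate, one well per compound / Signal: luminescence of leftover ATP / Schedule: 2 h aminoacylation at 25 °C after 15 min preincubation / Medium: HEPES-MgCl2-KCl buffer plus DTT, spermine, BSA, pyrophosphatase / Doses: 11.9 µM single point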
V-ATPase pH = regulators of yeast V-ATPase proton transport; S. cerevisiae, pHLuorin cytosolic pH fluorescence; response, % at 10 µM; 0.37% of 350,000 active; AID 504577; in the data active means response mostly above about 7.3%, no sharp cut-off; inactive means mostly below about 5.4%; further: actives read high
XBP1 UPR activ = activators of adaptive arm of unfolded protein response (XBP1); CHO-XBP1 luciferase reporter, IRE1-XBP1 UPR activation, luminescence; percent of tunicamycin response, DMSO as zero; activation, % at 20 µM; 0.33% of 330,000 active;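 active means versus positive control, 20 µM dose yields 30% or more activation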;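 further: 100% = tunicamycin at 10 µg/mL and 0% = DMSO only wells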
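Assay system: CHO-XBP1 luciferase reporter cells; Schedule: 6 h treatment, 37 °C; Detection: glow luminescence from Steady-Glo reagent; Benchmarks: high control tunicamycin 10 µg/mL final, low control DMSO vehicle only.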
CHOP inhibitor = CHOP inhibition in unfolded protein response | CHO-K1 CHOP-promoter luciferase, tunicamycin-induced, 15-18 h | inhibition, % at 10 µM | 3.8% of 220,000 active | AID 2732;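 active means compounds that reduced the stress-induced luciferase reporter signal by more than about 70% of percent inhibition, limit read from the data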;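 further: 0% = tunicamycin plus vehicle and 100% = wells without tunicamycin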
UPR CHOP act = activators of apoptotic arm of unfolded protein response (CHOP); CHO-CHOP luciferase reporter, UPR activation, luminescence; percent of tunicamycin response over DMSO baseline; AID 449763; 0.34% of 330,000 active; activation, % at 10 µM;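 active means at 10 µM dose, activation of 40% or more, normalized to positive control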;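 further: 100% = tunicamycin at 10 µg/mL and 0% = DMSO alone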
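Assay system: CHO-CHOP cells, stable luciferase reporter of PERK-eIF2a-CHOP signalling / Buffer or medium: F12 plus 10% serum / Compound dosing: one dose, 10 µM in 0.5% DMSO / Times: 6 h compound treatment, 37 °C / Technique: luciferase luminescence / Read-out: % reporter activation, DMSO baseline versus tunicamycin full activation / Benchmarks: tunicamycin and DMSO controls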
CHOP inh conf = confirmation of CHOP induction inhibitors. shares compounds with CHOP inhibitor. CHO-CHOP promoter luciferase reporter, tunicamycin-induced, luminescence. inhibition, % at 10 µM. 45% of 2,100 active. AID 504437;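 active means mean of three repeat readings of reporter signal inhibition above a set limit, cut at about 70% in these data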;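 further: 0% = tunicamycin plus vehicle and 100% = wells lacking tunicamycin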
An asterisk follows results filed as active; / = no result shown; ! = repeats disagree.

SMILES | TbMetRS inhib | V-ATPase pH | XBP1 UPR activ | CHOP inhibitor | UPR CHOP act | CHOP inh conf
COc1ccc(-n2c(N)c(C(=O)NCc3ccco3)c3nc4ccccc4nc32)cc1OC | 0 | 8 | 0 | 104* | 2 | 34
O=C(c1ccc(-n2cncn2)c2ccoc12)N1CCOCC1 | 0 | / | / | / | / | /
C[C@@H]1CCCCO[C@H](CN(C)C(=O)C2CCCCC2)[C@@H](C)CN([C@H](C)CO)C(=O)c2cc(N(C)C)ccc2O1 | 1 | 1 | / | / | / | /
Cc1ccc(C(=O)Nc2nc(C)c(C(=O)Nc3ccc4c(c3)CCC4)s2)cc1 | 0 | 2 | 5 | -34 | 3 | /
Cc1cc2c([nH]c3ccccc32)c2c1OC(C)(C)C=C2 | -1 | 1 | 4 | 98* | 3 | 97*
CC(C)(C)NC(=O)Cn1nnc(-c2ccccc2NC(=O)c2ccco2)n1 | 0 | 6 | -1 | -1 | -1 | /
COC(=O)c1sc(-c2ccc(C(C)(C)C)cc2)cc1NC(=O)c1ccccc1C(=O)O | 0 | 2 | 4 | 106* | 2 | 116*
CC(C)CNC(=O)C1(C)CCCN1C(=O)c1cccnc1Oc1ccccc1 (stereo not drawn) | 0 | / | / | / | / | /
O=C(c1ccc(Cn2c(=S)[nH]c3ccccc3c2=O)cc1)N1CCN(c2ccccn2)CC1 | 1 | 1 | 1 | 42 | 6 | /
CS(=O)(=O)NCCCCNc1ccc(C(F)(F)F)cc1[N+](=O)[O-] | 0 | -1 | -2 | 7 | 0 | /
Cc1cc(C(=O)N/N=C/c2ccc(-c3cccc(Cl)c3Cl)o2)n[nH]1 | 0 | -2 | 6 | 101* | 2 | 73*
O=C(Nc1cccc(Cl)c1)C1CCCN(S(=O)(=O)c2ccc(F)cc2)C1 (stereo not drawn) | 0 | 4 | -2 | 99* | -2 | 42
COc1ccc2[nH]c3c(=O)n(CCN4CCOCC4)cnc3c2c1 | -1 | -3 | 2 | -11 | 1 | /
COc1ccc([N+](=O)[O-])cc1NS(=O)(=O)c1ccc(Cl)c(C(=O)Nc2sc3c(c2C#N)CCCCC3)c1 | / | / | 2 | 105* | 4 | 52
O=C(CSc1nnc(SCc2ccccc2)s1)N/N=C/c1ccc(Cl)cc1Cl | 0 | 0 | 1 | 61 | 0 | /
O=C(CSc1nnnn1-c1ccc(Cl)cc1)NC(=O)Nc1ccc2c(c1)OCCO2 | 0 | -1 | 2 | 100* | 4 | 51
CCOC(=O)c1sc(NC(=S)NC(=O)CC(C)C)cc1C | 0 | 0 | 4 | 107* | 1 | 20
Cc1cc(NC(=O)CSC2=NS(=O)(=O)c3cc(F)ccc3N2)no1 | 0 | -6 | 0 | / | -1 | /
COc1cc(NC(=O)Nc2ccccc2OC)c(OC)cc1NC(=O)CN1CCCCC1 | 0 | -2 | -1 | 3 | -1 | /
O=C(CSc1nc(C2CC2)nc2c1cnn2-c1ccccc1)Nc1c[nH]c(=O)[nH]c1=O | -2 | -1 | 12 | 96* | 1 | 48
Cc1ccc(Cn2c(=O)c3c(nc4n3CCCN4Cc3ccccc3)n(C)c2=O)cc1 | -1 | 3 | -2 | 105* | 1 | -11
CSc1ccccc1CNc1nc(NCC2CC2)nc2ccsc12 | 1 | / | / | / | / | /
CCN1/C(=C/C=C/C=C/c2sc3ccccc3[n+]2CC)Sc2ccccc21 | / | / | -8 | 104* | 10 | 119*
COc1ccc(N2CCN(C(=O)CCc3nnc4ccc(N5CCCC5)nn34)CC2)cc1 | 0 | 1 | 1 | / | 0 | /
CC(C)(C)c1ccc(OCC(=O)N/N=C/C2CC=CCC2)cc1 (stereo not drawn) | 0 | -1 | -3 | 99* | 7 | 99*
SMILES | TbMetRS inhib | V-ATPase pH | XBP1 UPR activ | CHOP inhibitor | UPR CHOP act | CHOP inh conf
COc1ccc2c(c1)c1ncn(CCN3CCCC3)c(=O)c1n2C | 0 | 2 | 4 | 101* | -2 | 18
CC1CCCC(NCC(O)COC(c2ccc(F)cc2)c2ccc(F)cc2)C1C (stereo not drawn) | 1 | -1 | 16 | 103* | 1 | 111*
O=C(COC(=O)c1ccncc1)Nc1cc(Cl)c(Cl)cc1Cl | / | / | 1 | 1 | 0 | /
Cc1cc(/C=c2/sc3nc4ccccc4n3c2=O)c(C)n1-c1ccccn1 | 0 | 7 | -6 | 107* | -9 | 118*
O=C1CCCCc2sc(Br)c([N+](=O)[O-])c2N1 | -1 | 8 | -7 | 105* | 17 | 19
O=C(COC(=O)c1cccc(NC(=O)c2ccco2)c1)c1ccc(Br)cc1 | 1 | 1 | 1 | 105* | 1 | 37
COCCn1c(=NC(=O)c2cc3ccccc3oc2=O)sc2cc(S(N)(=O)=O)ccc21 | -2 | -1 | 0 | 101* | -2 | -21
COc1cccc(N(C(=O)CS(=O)CC(=O)Nc2ccc(F)cc2)C(C(=O)NC2CCCCC2)c2cccs2)c1 (stereo not drawn) | 0 | 0 | -6 | 100* | 1 | 51
Cc1ccc(S(=O)(=O)N2CCCCC2)cc1NC(=O)CSc1ncnc2ccccc12 | 0 | 1 | -2 | -6 | 1 | /
c1cc2c3c(cccc3c1)NC1(CCCCCC1)N2 | -1 | -1 | 6 | 107* | 5 | -4
NC(=O)NNC1=Nc2cccc3cccc1c23 | 0 | 5 | -3 | 0 | 0 | /
Cc1cc(C)n(-c2nc3ccccc3nc2Nc2ccc3c(c2)OCO3)n1 | 0 | -1 | -1 | -11 | 1 | /
C#CC(=O)N(c1cc(OC)ccc1OC)C(C(=O)NC1CCCC1)c1cccs1 (stereo not drawn) | -1 | 0 | -9 | 108* | -9 | 111*
CCN1CCN(C(=O)C(Cc2ccccc2)NC(=O)c2ccc(Cl)c(S(=O)(=O)N(C)C)c2)CC1 (stereo not drawn) | 0 | 1 | 3 | / | 0 | /
Cc1cc(C)c(S(=O)(=O)NCCn2ccc3ccccc32)c(C)c1 | 1 | 0 | -1 | 107* | 0 | 24
CCOC(=O)c1c(-c2ccncc2)csc1N | 0 | 9 | 2 | 34 | -1 | /
CC(NC(=O)COc1ccccc1)C(c1ccccc1)N1CCN(C)CC1 (stereo not drawn) | 0 | 1 | -4 | 98* | 0 | 21
Nc1cc(N)c(OCC(F)(F)F)cc1OCC(F)(F)F | 0 | 11 | -2 | 102* | -1 | 0
CCCc1cc(C(=O)Nc2cc(Br)ccc2O)no1 | -1 | -4 | 10 | / | 5 | -10
Cc1ccc(Nc2nc(N)nc(CN3CCN(c4ccccc4)CC3)n2)cc1Cl | 0 | 7 | 5 | 103* | 0 | 75*
CC(C)Cn1c(=O)c2ccccc2c2ccccc2c1=O | 0 | 2 | -5 | 103* | -2 | -9
CSCCC(C)N1CCC(Oc2ccc(C(=O)NCc3ccccn3)cc2)CC1 (stereo not drawn) | 0 | -2 | / | / | / | /
